Tests used:
[1] = Cytotoxicity against african green monkey Vero cells after 72 hrs by MTT assay; format: cell-based; conditions: chlorocebus sabaeus
Summary of the method: (§1)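 Vero or transformed THP-1 cells incubated with compound (0.3–300 μM) 72 h at 37 °C, 5% CO2; untreated controls. MTT read-out, formazan OD at 580 nm; % cytotoxicity = 100 × (OD control − OD treated)/OD control. CC50/CC90 by sigmoidal regression; triplicates, repeated twice. DMSO stocks 100× concentrated, diluted in medium.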

Trypanosoma cruzi [2] = experiment: Antitrypanosomal activity against Trypanosoma cruzi 320I01 epimastigotes after 72 hrs by haemocytometry; format: functional, organism-based; conditions: 320I01, 72 h
Summary of the method: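 Late-phase T. cruzi epimastigotes cultured in LIT medium with hiFCS at 28 °C; threefold serial dilutions (0.3–100 μM) for 72 h at 28 °C, untreated controls. Parasites counted in a haemocytometer; IC50/IC90 by sigmoidal regression; each concentration in triplicate, two experiments.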

[3] = Selectivity index, CC50 for african green monkey Vero cells to IC50 for Trypanosoma cruzi 320I01 epimastigote; format: functional
Summary of the method: (§2)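 Selectivity index computed as CC50 in Vero cells divided by IC50 against the T. cruzi stage named in the line.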

Trypanosoma cruzi [4] = experiment: Antitrypanosomal activity against Trypanosoma cruzi 320I01 amastigotes infected in african green monkey Vero cells after 5 days by Giemsa staining; format: functional, organism-based; conditions: 320I01, Vero, 120 h
Summary of the method: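 Vero cells (RPMI, 5% hiSBF, 37 °C, 5% CO2) infected 24 h with tissue-derived T. cruzi trypomastigotes at parasite:cell 10:1. Compound dilutions (top 100 μM) applied 5 days at 37 °C, 5% CO2, medium changed once at day 3. Infected cells scored per 300 cells on methanol-fixed Giemsa preparations; IC50/IC90 by sigmoidal regression; triplicates, two experiments.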

[5] = Selectivity index, CC50 for african green monkey Vero cells to IC50 for Trypanosoma cruzi 320I01 amastigotes; format: functional; summary of the method: as §2
Leishmania chagasi [6] = experiment: Antileishmanial activity against Leishmania chagasi MHOM/BR/74/PP75 promastigotes after 72 hrs by haemocytometry; format: functional, organism-based; conditions: MHOM/BR/74/PP75, 72 h
Summary of the method: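 Late-phase L. chagasi promastigotes, grown at 28 °C in RPMI 1640 with hemin, HEPES and 10% hiSBF, exposed to threefold serial dilutions (0.3–100 μM) for 72 h at 28 °C; untreated controls. Growth inhibition from haemocytometer counts; IC50/IC90 by sigmoidal regression; triplicates, repeated twice.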

[7] = Cytotoxicity against human THP1 cells after 72 hrs by MTT assay; format: cell-based; conditions: THP-1 cells; summary of the method: as §1
[8] = Selectivity index, CC50 for human THP1 cells to IC50 for Leishmania chagasi MHOM/BR/74/PP75 promastigotes; format: functional, THP-1
Summary of the method: (§3)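 Selectivity index computed as CC50 in THP-1 cells divided by IC50 against the L. chagasi stage named in the line.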

Leishmania chagasi [9] = experiment: Antileishmanial activity against Leishmania chagasi MHOM/BR/74/PP75 amastigotes infected in human THP1 cells after 5 days by Giemsa staining; format: functional, organism-based; conditions: MHOM/BR/74/PP75, THP-1, 120 h
Summary of the method: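 THP-1 cells (RPMI, 5% hiSBF, 37 °C, 5% CO2) transformed, then infected 24 h with late-phase L. chagasi promastigotes at parasite:cell 10:1. Treated with compound dilutions (top 100 μM) 5 days at 37 °C, 5% CO2, medium changed once after 3 days. Infected cells counted per 300 cells on methanol-fixed Giemsa slides; IC50/IC90 by sigmoidal regression; triplicates, repeated twice.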

[10] = Selectivity index, CC50 for human THP1 cells to IC50 for Leishmania chagasi MHOM/BR/74/PP75 amastigotes; format: functional, THP-1; summary of the method: as §3

Compound	IC50 (Trypanosoma cruzi [2])	IC90 (Trypanosoma cruzi [2])	IC50 (Trypanosoma cruzi [4])	IC90 (Trypanosoma cruzi [4])	IC50 (Leishmania chagasi [6])	IC90 (Leishmania chagasi [6])	IC50 (Leishmania chagasi [9])	IC90 (Leishmania chagasi [9])	CC50 at 72 h [1]	CC90 at 72 h [1]	Selectivity Index [3]	Selectivity Index [5]	CC50 at 72 h [7]	CC90 at 72 h [7]	Selectivity Index [8]	Selectivity Index [10]
O[C@@H]1Cc2ccccc2N[C@H](c2cccc(Cl)c2)C1 (relative stereo)	19.6 µM	> 100 µM	> 100 µM	> 100 µM	41.2 µM	47 µM	> 100 µM	> 100 µM	295 µM	> 300 µM	15.05	>3	167 µM	> 300 µM	4.04	>1
O[C@@H]1Cc2cc(Br)ccc2N[C@H](c2ccccc2)C1 (relative stereo)	15.7 µM	57.4 µM	97.8 µM	99.4 µM	45 µM	> 100 µM	97.7 µM	> 100 µM	42.1 µM	> 300 µM	2.68	0.43	185 µM	> 300 µM	4.1	>1
Fc1ccccc1[C@@H]1C[C@@H]2Cc3cc(Cl)ccc3N1O2 (relative stereo)	18.9 µM	38.1 µM	> 100 µM	> 100 µM	23.8 µM	67.3 µM	> 100 µM	> 100 µM	123 µM	> 300 µM	6.51	>1	> 300 µM	> 300 µM	>12	>3
Fc1cccc(Cl)c1[C@@H]1C[C@@H]2Cc3ccccc3N1O2 (relative stereo)	17.7 µM	> 100 µM	> 100 µM	> 100 µM	> 100 µM	> 100 µM	> 100 µM	> 100 µM	> 300 µM	> 300 µM	>17	>3	> 300 µM	> 300 µM	>3	>3
O[C@@H]1Cc2cc(Cl)ccc2N[C@H](c2ccccc2)C1 (relative stereo)	49.6 µM	> 100 µM	> 100 µM	> 100 µM	22.1 µM	90.6 µM	> 100 µM	> 100 µM	191 µM	> 300 µM	3.85	>2	188 µM	> 300 µM	8.5	>1
O[C@@H]1Cc2cc(F)ccc2N[C@H](c2ccccc2)C1 (relative stereo)	12.4 µM	> 100 µM	> 100 µM	> 100 µM	> 100 µM	> 100 µM	> 100 µM	> 100 µM	> 300 µM	> 300 µM	>24	>3	> 300 µM	> 300 µM	>3	>3
Clc1ccc2c(c1)C[C@H]1C[C@@H](c3c(Cl)cccc3Cl)N2O1 (relative stereo)	> 100 µM	> 100 µM	> 98.2 µM	> 98.2 µM	71 µM	> 100 µM	> 98.2 µM	> 98.2 µM	57 µM	> 295 µM	>0.56	>0.58	> 295 µM	> 295 µM	4.15	>3
Fc1cccc(Cl)c1[C@@H]1C[C@@H]2Cc3cc(Cl)ccc3N1O2 (relative stereo)	48.1 µM	> 100 µM	> 100 µM	> 100 µM	> 100 µM	> 100 µM	> 100 µM	> 100 µM	> 300 µM	> 300 µM	>6	>3	> 300 µM	> 300 µM	>3	>3
O[C@@H]1Cc2ccccc2N[C@H](c2ccccc2)C1 (relative stereo)	31.8 µM	> 100 µM	> 100 µM	> 100 µM	> 100 µM	> 100 µM	> 100 µM	> 100 µM	> 300 µM	> 300 µM	>9	>3	> 300 µM	> 300 µM	>3	>3
O[C@@H]1Cc2cc(OC(F)(F)F)ccc2N[C@H](c2ccccc2)C1 (relative stereo)	26.6 µM	60.4 µM	> 100 µM	> 100 µM	35.5 µM	43.2 µM	> 100 µM	> 100 µM	124 µM	263 µM	4.64	>1	104 µM	> 300 µM	2.92	>1

Second part, led by results:

IC50 (Trypanosoma cruzi [2])	IC90 (Trypanosoma cruzi [2])	IC50 (Trypanosoma cruzi [4])	IC90 (Trypanosoma cruzi [4])	IC50 (Leishmania chagasi [6])	IC90 (Leishmania chagasi [6])	IC50 (Leishmania chagasi [9])	IC90 (Leishmania chagasi [9])	Compound	CC50 at 72 h [1]	CC90 at 72 h [1]	Selectivity Index [3]	Selectivity Index [5]	CC50 at 72 h [7]	CC90 at 72 h [7]	Selectivity Index [8]	Selectivity Index [10]
> 100 µM	> 100 µM	> 100 µM	> 100 µM	> 100 µM	> 100 µM	> 100 µM	> 100 µM	Clc1cccc(Cl)c1[C@@H]1C[C@@H]2Cc3ccccc3N1O2 (relative stereo)	> 300 µM	> 300 µM	>3	>3	> 300 µM	> 300 µM	>3	>3
15.6 µM	54.9 µM	98 µM	> 100 µM	> 100 µM	> 100 µM	> 100 µM	> 100 µM	Cc1cccc([C@@H]2C[C@H](O)Cc3ccccc3N2)c1 (relative stereo)	> 300 µM	> 300 µM	>19	>3	176 µM	> 300 µM	>1	>1
65.4 µM	> 100 µM	41.8 µM	> 100 µM	67.9 µM	> 100 µM	> 100 µM	> 100 µM	O[C@@H]1Cc2ccccc2N[C@H](c2ccc(Cl)cc2)C1 (relative stereo)	> 300 µM	> 300 µM	>4	>7	114 µM	> 300 µM	1.68	>1
26.4 µM	57.6 µM	> 100 µM	> 100 µM	> 100 µM	> 100 µM	> 100 µM	> 100 µM	O[C@@H]1Cc2ccccc2N[C@H](c2ccc(F)cc2)C1 (relative stereo)	> 300 µM	> 300 µM	>11	>3	> 300 µM	> 300 µM	>3	>3
30.1 µM	70.2 µM	> 100 µM	> 100 µM	97.1 µM	> 100 µM	> 100 µM	> 100 µM	COc1cccc([C@@H]2C[C@H](O)Cc3ccccc3N2)c1 (relative stereo)	> 300 µM	> 300 µM	>10	>3	> 300 µM	> 300 µM	>3	>3

Source: ChEMBL document CHEMBL1177650, “Synthesis, structural elucidation and in vitro antiparasitic activity against Trypanosoma cruzi and Leishmania chagasi parasites of novel tetrahydro-1-benzazepine derivatives” (Bioorg Med Chem, 2010)
